In PMC6558985 (Nature chemical biology, 2019):

How the values were obtained:
HeLa-N386C cells [1] = experiment: Intercellular bridge analysis; format: cell-based, human; conditions: 10 µM, 4.5 hours, average ± s.d., n = 3
Method in brief: (§1)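 Fixed HeLa Flp-In T-Rex lines expressing GFP-tagged spastin M87e4, either wildtype or N386C. Cells were exposed to 0.1% DMSO or 10 µM test compound for 4.5 h, then stained for acetylated tubulin to mark intercellular bridges and imaged by immunofluorescence. Read-out is the percent of cells with a bridge: >2500 cells per condition, average ± s.d., n = 3.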

Xl-katanin = Xl-katanin (Xenopus laevis, UniProt Q9PUL2); experiment: Steady-state ATPase activity, NADH-coupled assay, Xl-katanin; format: biochemical, X. laevis; conditions: 10 µM, 0.5 mM MgATP, n = 3
Sequence of Xl-katanin (Q9PUL2 whole entry): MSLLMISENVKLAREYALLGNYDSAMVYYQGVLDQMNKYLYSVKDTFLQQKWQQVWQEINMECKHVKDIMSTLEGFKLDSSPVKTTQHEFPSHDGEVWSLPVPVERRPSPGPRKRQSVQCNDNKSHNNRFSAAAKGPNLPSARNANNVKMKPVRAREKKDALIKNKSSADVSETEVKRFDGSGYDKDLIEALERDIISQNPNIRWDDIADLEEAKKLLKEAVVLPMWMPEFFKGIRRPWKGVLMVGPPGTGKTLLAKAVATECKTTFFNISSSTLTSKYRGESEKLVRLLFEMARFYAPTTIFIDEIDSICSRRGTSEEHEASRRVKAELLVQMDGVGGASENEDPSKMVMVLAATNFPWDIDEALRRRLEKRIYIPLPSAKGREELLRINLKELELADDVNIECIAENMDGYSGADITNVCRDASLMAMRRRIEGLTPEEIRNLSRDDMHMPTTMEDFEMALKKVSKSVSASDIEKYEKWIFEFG
Method in brief: (§2)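 Recombinant AAA protein constructs assayed by steady-state ATPase with NADH-coupled read-out at 0.5 mM MgATP, with test compound at 2 µM or 10 µM. Activity is reported as percent of steady-state ATPase activity, average ± s.d., n = 3.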

Hs-FIGL1 = target: T1, Hs-FIGL1 (Homo sapiens, UniProt Q6PIW4); experiment: Steady-state ATPase activity, NADH-coupled assay, Hs-FIGL1; format: biochemical; conditions: 10 µM, 0.5 mM MgATP, n = 3
T1 sequence (Q6PIW4 288-674): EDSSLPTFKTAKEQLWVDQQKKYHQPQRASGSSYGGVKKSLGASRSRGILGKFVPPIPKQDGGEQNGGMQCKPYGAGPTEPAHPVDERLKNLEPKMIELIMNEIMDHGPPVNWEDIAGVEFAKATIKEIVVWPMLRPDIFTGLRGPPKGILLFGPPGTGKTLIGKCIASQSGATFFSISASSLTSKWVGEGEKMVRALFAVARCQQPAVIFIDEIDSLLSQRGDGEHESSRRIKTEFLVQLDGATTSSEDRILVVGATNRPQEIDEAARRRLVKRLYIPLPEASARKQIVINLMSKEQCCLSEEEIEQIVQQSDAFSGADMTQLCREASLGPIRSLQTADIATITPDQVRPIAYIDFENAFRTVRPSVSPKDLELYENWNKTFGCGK
Method in brief: as §2

HeLa-WT cells [2] = experiment: CellTiter-Glo cell viability assay; format: cell-based, human; conditions: 10 µM, 48 h
Hs-spastin-N386C = experiment: Steady-state ATPase activity, NADH-coupled assay, Hs-spastin N386C; format: biochemical, human; conditions: 1 mM MgATP
Mm-VCP = Mm-VCP (Mus musculus, UniProt Q01853, I206V); experiment: Steady-state ATPase activity, NADH-coupled assay, Mm-VCP; format: biochemical; conditions: 10 µM, 0.5 mM MgATP, n = 3
Sequence of Mm-VCP (Q01853 whole entry I206V): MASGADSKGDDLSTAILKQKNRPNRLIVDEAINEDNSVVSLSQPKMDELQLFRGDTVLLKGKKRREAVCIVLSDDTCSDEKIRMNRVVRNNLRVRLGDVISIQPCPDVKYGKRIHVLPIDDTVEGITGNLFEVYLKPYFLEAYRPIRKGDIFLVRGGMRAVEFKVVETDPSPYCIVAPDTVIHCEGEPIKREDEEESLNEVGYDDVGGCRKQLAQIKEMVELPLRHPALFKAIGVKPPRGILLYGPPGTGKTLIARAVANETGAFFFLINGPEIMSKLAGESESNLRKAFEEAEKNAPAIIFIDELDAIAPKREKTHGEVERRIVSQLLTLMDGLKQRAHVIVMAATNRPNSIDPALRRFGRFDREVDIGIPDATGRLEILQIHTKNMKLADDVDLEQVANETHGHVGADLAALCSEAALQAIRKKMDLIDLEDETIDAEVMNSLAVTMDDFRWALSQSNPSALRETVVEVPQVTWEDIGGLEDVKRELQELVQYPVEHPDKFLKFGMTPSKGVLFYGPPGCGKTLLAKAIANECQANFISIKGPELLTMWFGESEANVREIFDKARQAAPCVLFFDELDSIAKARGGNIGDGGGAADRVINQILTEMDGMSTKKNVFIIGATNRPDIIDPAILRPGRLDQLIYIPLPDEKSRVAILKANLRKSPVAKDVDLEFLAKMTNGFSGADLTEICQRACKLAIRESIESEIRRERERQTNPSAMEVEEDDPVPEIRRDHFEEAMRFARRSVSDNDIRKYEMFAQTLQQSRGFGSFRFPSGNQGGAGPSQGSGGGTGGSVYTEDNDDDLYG
Method in brief: as §2

HeLa-WT cells [3] = experiment: Intercellular bridge analysis; format: cell-based, human; conditions: 10 µM, 4.5 hours
Method in brief: as §1

human VPS4B = target: T2, human VPS4B (Homo sapiens, UniProt O75351); experiment: Steady-state ATPase activity, NADH-coupled assay, VPS4B; format: biochemical; conditions: 1 mM MgATP, n = 3
T2 sequence (O75351 1-444): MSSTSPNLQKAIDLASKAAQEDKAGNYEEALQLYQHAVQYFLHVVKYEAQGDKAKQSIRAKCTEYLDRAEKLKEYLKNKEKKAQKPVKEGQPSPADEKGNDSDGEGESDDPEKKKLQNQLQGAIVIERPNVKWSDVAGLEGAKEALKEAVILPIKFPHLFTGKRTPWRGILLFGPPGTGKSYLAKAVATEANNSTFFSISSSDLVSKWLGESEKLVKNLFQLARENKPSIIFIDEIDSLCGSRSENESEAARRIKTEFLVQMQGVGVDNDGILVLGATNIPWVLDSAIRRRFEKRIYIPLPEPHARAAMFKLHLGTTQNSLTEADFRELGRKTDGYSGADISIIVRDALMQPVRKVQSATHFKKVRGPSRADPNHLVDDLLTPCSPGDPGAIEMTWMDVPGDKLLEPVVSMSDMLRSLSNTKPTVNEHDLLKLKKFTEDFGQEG

HeLa-WT cells [4] = experiment: Microtubule organization; format: cell-based, human; conditions: 10 µM, 4 hours
Hs-PCH2 = target: T3, Hs-PCH2 (Homo sapiens, UniProt Q15645); experiment: Steady-state ATPase activity, NADH-coupled assay, Hs-PCH2; format: biochemical; conditions: 10 µM, 0.5 mM MgATP, n = 3
T3 sequence (Q15645 1-432): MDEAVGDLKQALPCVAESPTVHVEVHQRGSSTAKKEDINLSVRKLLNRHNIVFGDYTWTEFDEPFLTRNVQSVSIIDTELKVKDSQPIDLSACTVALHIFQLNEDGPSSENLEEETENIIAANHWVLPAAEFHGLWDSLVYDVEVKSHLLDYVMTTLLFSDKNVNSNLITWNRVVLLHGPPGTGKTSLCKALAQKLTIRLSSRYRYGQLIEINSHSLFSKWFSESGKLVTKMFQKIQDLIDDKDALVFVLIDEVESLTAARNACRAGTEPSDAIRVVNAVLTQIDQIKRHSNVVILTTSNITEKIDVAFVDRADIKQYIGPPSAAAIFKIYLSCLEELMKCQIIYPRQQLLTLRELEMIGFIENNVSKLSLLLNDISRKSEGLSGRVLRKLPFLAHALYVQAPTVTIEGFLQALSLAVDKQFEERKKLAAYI
Method in brief: as §2

HeLa-N386C cells [5] = experiment: Live-cell imaging of GFP-spastin puncta in anaphase, HeLa-N386C; format: cell-based, human; conditions: 10 µM for 1 hour, 20 min after cleavage furrow ingression

inhibition of Xl-katanin ATPase activity (Xl-katanin): did not appreciably inhibit | inhibition of Hs-FIGL1 ATPase activity (Hs-FIGL1): did not appreciably inhibit | potency on Hs-spastin-N386C relative to wildtype (less potent) (Hs-spastin-N386C): > 100 fold | inhibition of Mm-VCP ATPase activity (Mm-VCP): did not appreciably inhibit | inhibition of ATPase activity of recombinant human VPS4 (human VPS4B): did not inhibit ATPase activity | inhibition of Hs-PCH2 ATPase activity (Hs-PCH2): did not appreciably inhibit
SMILES: CC(C)[C@@H]1CN(c2nc(Nc3cc(C(C)(C)C)[nH]n3)c3cc[nH]c3n2)CCN1 [spastazoline, (R)-N-(5-(tert-butyl)-1H-pyrazol-3-yl)-2-(3-isopropylpiperazin-1-yl)-7H-pyrrolo[2,3-d]pyrimidin-4-amine]
percent of cells with an intercellular bridge, HeLa-N386C (HeLa-N386C cells [1]): 13.6 ± 1.4% | viability of HeLa cells (HeLa-WT cells [2]): did not impact the viability | increase in number of cells with intercellular bridges compared to DMSO control, HeLa-WT (HeLa-WT cells [3]): ~ 2 fold | percent of cells with an intercellular bridge, HeLa-WT (HeLa-WT cells [3]; average ± s.d., n = 3): 25.2 ± 1.4% | organization of microtubules (HeLa-WT cells [4]): did not result in overt changes in the organization of microtubules | increase in GFP-spastin dots in HeLa-N386C with respect to wildtype (HeLa-N386C cells [5]): 1.6 fold | number of GFP-spastin dots, HeLa-N386C (HeLa-N386C cells [5]; average ± s.e.m.): 8 ± 3
